Assay results from different studies.
SIRT3: NAD-dependent protein deacetylase sirtuin-3, mitochondrial (SIRT3, Homo sapiens, UniProt Q9NTG7)
PTGS1: Prostaglandin G/H synthase 1 (PTGS1, Ovis aries, UniProt P05979)
TAF1 BD2: Transcription initiation factor TFIID subunit 1, BD2 (TAF1, Homo sapiens, UniProt P21675)
MARK1: Serine/threonine-protein kinase MARK1 (MARK1, Homo sapiens, UniProt Q9P0L2)

`Cc1cc2c(cc1N1C(=O)c3cccc4c(Cl)ccc(c34)C1=O)n(C)c(=O)n2C` gave a ΔTm of 0.6 °C (Bromodomain adjacent to zinc finger domain protein 2B, bromodomain (BAZ2B, Homo sapiens, UniProt Q9UIF8); thermal stability; DSF; 10 µM).
`CCCCC[C@@H]1CC(=O)c2cc(Cl)cc(Br)c2O1` gave an inhibition of 3.9% (SIRT3; enzyme activity; inhibitor; fluorescence; 200 µM).
`CCCCC#CCNC(=O)c1ccccc1SC(C)=O` has a kinact of 0.000367 s⁻¹ (PTGS1; enzyme activity; inhibitor).
`CCCOc1ccc(OC)c(F)c1C(=O)c1ccc(C(=O)N[C@@H]2CNC[C@H]2NC(=O)c2ccc3[nH]ncc3c2)cc1` has a remaining activity of 66% (Serine/threonine-protein kinase MRCK alpha (CDC42BPA, Homo sapiens, UniProt Q5VT25); enzyme activity; inhibitor; 0.1 µM).
The activity vs control of `Cc1ccc(C(=O)NCc2ccsc2)cc1C#Cc1cn(C(C)C)c2ncnc(N)c12` is reported as 91% (Transcription initiation factor TFIID subunit 1-like (TAF1L, Homo sapiens, UniProt Q8IZX4); enzyme activity; inhibitor; 1 µM).
`Oc1cccc(Nc2nc(-c3ccc(F)cc3F)cs2)c1` gave an inhibition of -5.6% (Type-2 angiotensin II receptor (AGTR2, Homo sapiens, UniProt P50052); cell-free assay; 10 µM).
`Cc1ccc(C(=O)Nc2ccc(CN3CCN(C)CC3)c(C(F)(F)F)c2)cc1C#Cc1cnc2cccnn12` gave a remaining activity of 79% (Mitogen-activated protein kinase kinase kinase 6 (MAP3K6, Homo sapiens, UniProt O95382); enzyme activity; inhibitor; 23.5 nM).
For `Oc1ccc(-c2nc(-c3ccncc3)c(-c3ccc(F)cc3)[nH]2)cc1`, the ΔTm was -0.06 °C (TAF1 BD2; thermal stability; DSF; 10 µM).
With `NS(=O)(=O)c1ccc(Nc2nc(-c3ccc(F)cc3)c3ccccc3n2)cc1` the remaining binding was 76% (Peregrin (BRPF1, Homo sapiens, UniProt P55201); binding; competition with immobilised ligand; 1 µM).
`NS(=O)(=O)c1ccc(CNc2ccnc(Nc3cccc(CN4CCOCC4)c3)n2)cc1` gave a remaining activity of 102% (MARK1; enzyme activity; inhibitor; radiometric; 1 µM).
With `C[S+]([O-])c1ccc(-c2nc(-c3ccncc3)c(-c3ccc(F)cc3)[nH]2)cc1` (centres unmarked) the ΔTm was -0.19 °C (Transcription initiation factor TFIID subunit 1, BD1 (TAF1, Homo sapiens, UniProt P21675); thermal stability; DSF; 10 µM).
`CCCCCCNC(=O)c1ccccc1SC(C)=O` gave a kinact of 0.0103 s⁻¹ (PTGS1; enzyme activity; inhibitor; mass spectrometry).
`COc1cc(NC(C)=O)c(Cl)cc1C(=O)Nc1nccs1` gave an inhibition of -7.2% (D(1A) dopamine receptor (DRD1, Homo sapiens, UniProt P21728); cell-free assay; 10 µM).
With `Cc1cnc(Nc2ccc(OCCN3CCCC3)cc2)nc1Nc1cccc(S(=O)(=O)NC(C)(C)C)c1` the ΔTm was 0.28 °C (TAF1 BD2; thermal stability; DSF; 10 µM).
With `Cc1nn(CC(F)(F)F)cc1Nc1ncc(C2CC2)c(NCCCNC(=O)C2CCC2)n1` the remaining activity was 79% (MARK1; enzyme activity; inhibitor; radiometric; 1 µM).
For `C#CCNC(=O)c1ccccc1SC(C)=O`, the kinact was 0.000417 s⁻¹ (PTGS1; enzyme activity; inhibitor).
With `CCCCCc1cc(=O)c2cc(Cl)cc(Br)c2o1` the inhibition was 4.5% (SIRT3; enzyme activity; inhibitor; fluorescence; 200 µM).
